Test results: ChEMBL document CHEMBL1144451, “Polyamine-vectored iron chelators: the role of charge” (J Med Chem, 2005)

Columns and labels:
L1210 [1] = assay: Ability to compete with [3H]SPD for the polyamine transport apparatus in L1210 cells; assay type: functional, cell-based, Mus musculus
L1210 [2] = assay: Ratio of intracellular concentration to that of treatment concentration in L1210 cells; assay type: functional, Mus musculus
L1210 [3] = assay: Inhibitory concentration against growth of murine L1210 cells at 48 hours; assay type: functional, cell-based; conditions: Mus musculus, L1210, 48 h
Procedure, shortened: (§1)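 Proliferation of murine leukemia L1210 cells measured after 48 h or 96 h exposure. IC50 reported as the mean of at least two experiments. Variation from the mean was typically 10–25% for the 96-h values.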

L1210 [4] = assay: Inhibitory concentration against growth of murine L1210 cells at 96 hours; assay type: functional, cell-based; conditions: Mus musculus, L1210, 96 h; procedure, shortened: as §1
L1210 [5] = assay: Intracellular concentration was determined in murine L1210 cells after treatment with 100 uM compound for 48 h; assay type: functional, cell-based; conditions: Mus musculus
Procedure, shortened: (§2)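 Murine leukemia L1210 cells exposed to the compound, 48 h unless another time is indicated. Intracellular level measured as pmol/10^6 cells. Converted to concentration using about 1 µL volume per 10^6 untreated cells.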

[6] = Iron clearing efficiency in urine of rodents following a subcutaneous dosage of 300 umol/kg; assay type: functional
Procedure, shortened: (§3)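 Bile-duct-cannulated rats given a subcutaneous dose of 300 µmol/kg, equivalent in iron-binding capacity to 450 µmol/kg of the 3:1 ligands. Chelator-induced iron excretion measured in both bile and urine. Bile collected as multiple samples to follow excretion kinetics.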

[7] = Iron clearing efficiency in bile of rodents following a subcutaneous dosage of 300 umol/kg; assay type: functional; procedure, shortened: as §3
[8] = Iron clearing efficiency in bile-duct-cannulated rodents following a subcutaneous dosage of 300 umol/kg; assay type: functional; procedure, shortened: as §3
L1210 [9] = assay: Intracellular concentration was determined in murine L1210 cells after treatment with 30 uM compound for 48 h; assay type: functional, cell-based; conditions: Mus musculus; procedure, shortened: as §2
[10] = Iron clearing efficiency in bile of rodents following a subcutaneous dosage of 450 umol/kg; assay type: ADME; conditions: rodentia, in vivo, sc
Procedure, shortened: (§4)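 Bile-duct-cannulated rat model. Drug given sc at 450 µmol/kg, set for equivalent iron-binding capacity. Chelator-promoted iron excretion measured in both bile and urine. Multiple bile samples collected, so the kinetics of iron excretion could be followed.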

L1210 [11] = assay: Intracellular concentration was determined in murine L1210 cells after treatment with 0.2 uM compound for 48 h; assay type: functional, cell-based; conditions: Mus musculus; procedure, shortened: as §2
[12] = Iron clearing efficiency in urine of rodents following a subcutaneous dosage of 450 umol/kg; assay type: ADME; conditions: rodentia, in vivo, sc; procedure, shortened: as §4
[13] = Iron clearing efficiency in bile-duct-cannulated rodents following a subcutaneous dosage of 450 umol/kg (iron excretion delayed until ~18 hours after administration); assay type: functional
[14] = Iron clearing efficiency in bile-duct-cannulated rodents following a subcutaneous dosage of 450 umol/kg; assay type: ADME; conditions: rodentia, in vivo, sc; procedure, shortened: as §4
L1210 [15] = assay: Intracellular concentration was determined in murine L1210 cells after treatment with 100 uM compound for 4 hrs; assay type: functional, cell-based; conditions: Mus musculus; procedure, shortened: as §2
L1210 [16] = assay: Intracellular concentration was determined in murine L1210 cells after treatment with 100 uM compound for 48 hrs; assay type: functional, cell-based; conditions: Mus musculus; procedure, shortened: as §2
L1210 [17] = assay: Intracellular concentration was determined in murine L1210 cells after treatment with 50 uM compound for 48 h; assay type: functional, cell-based; conditions: Mus musculus
Procedure, shortened: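 Murine leukemia L1210 cells exposed to compound for 48 h unless otherwise indicated. Intracellular concentration expressed as pmol/10^6 cells; 10^6 untreated cells taken as about 1 µL volume. Mean of at least two or three experiments, variation typically less than 10%.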

Row | Structure (SMILES) | Ki (L1210 [1]) | Ratio (L1210 [2]) | IC50 (L1210 [3]) | IC50 (L1210 [4]) | Concentration (pmol/10E6 cells) (L1210 [5]) | Efficiency [6] | Efficiency [7] | Efficiency [8] | Concentration (pmol/10E6 cells) (L1210 [9]) | Efficiency [10] | Concentration (pmol/10E6 cells) (L1210 [11]) | Efficiency [12] | Efficiency [13] | Efficiency [14] | Concentration (pmol/10E6 cells) (L1210 [15]) | Concentration (pmol/10E6 cells) (L1210 [16]) | Concentration (pmol/10E6 cells) (L1210 [17])
1 | NCCCNCCCCNCCCNC(=O)c1ccc(C(=O)O)cc1 | 27 µM | <0.7 | > 100 µM | > 100 µM | < 70 |  |  |  |  |  |  |  |  |  |  |  | 
2 | C[C@]1(C(=O)O)CSC(c2ccc(O)cc2O)=N1 [DEFERITRIN] | > 500 µM | <0.5 | 19 µM | 20 µM | < 50 | 7% | 93% | 1.1% |  |  |  |  |  |  |  |  | 
3 | CCNCCCNCCCCNCCCNCC [BIS(ETHYL)SPERMINE] |  | 13.3 |  |  |  |  |  |  | 400 |  |  |  |  |  |  |  | 
4 | Cc1c(O)c(=O)ccn1CCCNCCCCNCCCN | 3.7 µM | 1950 | 0.2 µM |  |  |  |  |  |  | 53% | 390 | 47% | <0.5% | 1.8% |  |  | 
5 | C[C@]1(C(=O)O)CSC(c2ccc(OCCCCNCCCNCCCN)cc2O)=N1 | 73 µM | 0.7 | 40 µM | 40 µM |  | 1% | 99% | 9.2% |  |  |  |  |  |  | 71 |  | 
6 | FC(F)(F)CNCCCNCCCCNCCCNCC(F)(F)F |  | <0.2 |  | > 100 µM | < 20 |  |  |  |  |  |  |  |  |  |  |  | 
7 | COC(=O)c1ccc(C(=O)NCCCNCCCCNCCCN)cc1 | 3.1 µM | 4.3 | > 100 µM | > 100 µM |  |  |  |  |  |  |  |  |  |  |  | 430 | 
8 | Cc1c(O)c(=O)ccn1C [DEFERIPRONE] | > 500 µM | 0.02 | 46 µM | 55 µM |  |  |  |  |  | 74% |  | 26% |  | 2.2% |  |  | 1
9 | CCOC(=O)[C@@]1(C)CSC(c2ccc(OCCCCNCCCNCCCN)cc2O)=N1 | 5.7 µM |  | 1.5 µM | 1.5 µM |  | 3% | 97% | 13.6% |  |  |  |  |  |  | 2980 | 947 | 
